Laboratory results as given in ChEMBL document CHEMBL1641443, “Design, synthesis and biological evaluation of small molecule inhibitors of CD4-gp120 binding based on virtual screening” (Bioorg Med Chem, 2011).

Columns and labels:
[1] = molecular target: Envelope glycoprotein gp160 (Human immunodeficiency virus type 1 group M subtype B (isolate YU-2)(HIV-1), UniProt P35961); assay: Binding affinity to HIV1 YU2 gp120 by isothermal titration calorimetry assay; set-up: species or system Human immunodeficiency virus type 1 (isolate YU2)
In short: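 ITC at 25 °C. Cell held gp120 at about 2 μM in PBS pH 7.4 with 2% DMSO. Heat per injection taken from the integrated signal. Kd from a single run unless noted otherwise.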

[2] = system: Human immunodeficiency virus 1; assay: Antiviral activity against recombinant HIV1 YU2 in Cf2Th-CCR5 cells assessed as viral infectivity by luciferase assasy relative to JRC-II-191; type: functional, isolate YU2

SMILES	Kd ([1]; read-out: Kd)	fold change (FC) [2]	Kd [1]
CCCN1CCCC(NC(=O)C(=O)Nc2ccc(Cl)c(F)c2)C1 (centres undefined)	3300 nM	0.5	–
CC1(C)CC(NC(=O)C(=O)Nc2ccc(Cl)c(F)c2)CC(C)(C)O1	1000 nM	0	–
O=C(NCC1CCCN(CCO)C1)C(=O)Nc1ccc(Cl)c(F)c1 (centres undefined)	3200 nM	0	–
C[C@@H]1CCC[C@H](C)N1CCNC(=O)C(=O)Nc1ccc(Cl)c(F)c1	1600 nM	0.2	–
O=C(NCC1CCNCC1)C(=O)Nc1ccc(Cl)c(F)c1	3000 nM	0	–
CC1(C)CC(NC(=O)C(=O)Nc2ccc(Cl)c(F)c2)CC(C)(C)C1	–	0.1	Not Active
CCN1CCCC1CNC(=O)C(=O)Nc1ccc(Cl)c(F)c1 (centres undefined)	2100 nM	0	–
CCCN1CCC(NC(=O)C(=O)Nc2ccc(Cl)c(F)c2)CC1	4200 nM	0.2	–
CC1(C)O[C@@H](CN)[C@H](CNC(=O)C(=O)Nc2ccc(Cl)c(F)c2)O1	2600 nM	1.5	–
CN1CCC(NC(=O)C(=O)Nc2ccc(Cl)c(F)c2)CC1	9400 nM	0.1	–
Cc1n[nH]c(C)c1CNC(=O)C(=O)Nc1ccc(Cl)c(F)c1	4000 nM	0.1	–
CC1(C)CC(CNC(=O)C(=O)Nc2ccc(Cl)c(F)c2)CC(C)(C)N1	2200 nM	0.09	–
CC1(C)C2CCC1(C)C(NC(=O)C(=O)Nc1ccc(Cl)c(F)c1)C2 (centres undefined)	–	0	Not Active
O=C(NC[C@@]12CCC[C@@H]1CNC2)C(=O)Nc1ccc(Cl)c(F)c1	3100 nM	0	–
O=C(NCC1NCCc2ccccc21)C(=O)Nc1ccc(Cl)c(F)c1 (centres undefined)	1200 nM	0.6	–
CN1CCC(CNC(=O)C(=O)Nc2ccc(Cl)c(F)c2)CC1	4300 nM	0.3	–

SMILES	Kd ([1]; read-out: Kd)	fold change (FC) [2]	Kd [1]
O=C(Nc1ccc(Cl)c(F)c1)C(=O)N[C@@H]1CCN(Cc2ccccc2)C1	–	0	Not Active
O=C(Nc1ccc(Cl)c(F)c1)C(=O)NC1CCNC2(CCC2)C1 (centres undefined)	600 nM	2.6	–
CN1CCCC(CNC(=O)C(=O)Nc2ccc(Cl)c(F)c2)C1 (centres undefined)	2500 nM	0.3	–
O=C(Nc1ccc(Cl)c(F)c1)C(=O)NC1CCc2[nH]ncc2C1 (centres undefined)	–	0	Not Active
CC(C)N1CCCCC1CCNC(=O)C(=O)Nc1ccc(Cl)c(F)c1 (centres undefined)	2300 nM	0	–
O=C(NC[C@@H]1CCCN2CCCC[C@H]12)C(=O)Nc1ccc(Cl)c(F)c1	–	0	–
CC(C)N1CCC(NC(=O)C(=O)Nc2ccc(Cl)c(F)c2)CC1	1900 nM	0	–
Cc1cccc(-c2cc(C(=O)Nc3ccc(Cl)cc3)n[nH]2)c1O	–	0	–
CC1(C)CC(NC(=O)C(=O)Nc2ccc3ccccc3c2)CC(C)(C)N1	–	0	–
CC1(C)CC(NC(=O)C(=O)Nc2ccc(Cl)cc2F)CC(C)(C)N1	–	0	–
CC1CN(CCNC(=O)C(=O)Nc2ccc(Cl)c(F)c2)CC(C)O1 (centres undefined)	–	0	–
CN1CCCC(NC(=O)C(=O)Nc2ccc(Cl)c(F)c2)C1 (centres undefined)	4200 nM	0.7	–
C[C@@H](Sc1nc(=O)cc(N)[nH]1)C(=O)Nc1ccc(Cl)cc1	–	0	–
CC(C)COc1cc(Cl)ccc1NC(=O)C(=O)NC1CC(C)(C)NC(C)(C)C1	–	0	–
CCn1ncnc1C(C)NC(=O)C(=O)Nc1ccc(Cl)c(F)c1 (centres undefined)	–	0	–
